Series [1] can be described thus: Cytotoxicity against human SH-SY5Y cells assessed as inhibition of cell growth at 100 uM after 72 hrs by MTT assay. The note with it: read-out: GI. The format is cell-based. The method, boiled down:
(§1)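 SH-SY5Y cells grown in DMEM with 2 mM L-glutamine, streptomycin, 100 IU/mL penicillin, 1 mM non-essential amino acids, 10% heat-inactivated FBS, 37 °C, 5% CO₂. Seeded at 2000 cells/well, serum-starved 24 h for synchrony, then exposed to test compounds (DMSO below 0.1%) at various concentrations up to 100. Growth read by MTT colorimetric assay after 72 h.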
(In general: Tetrazolium dyes change colour on reduction, which living cells bring about.)

Series [2] addresses T1, 5-hydroxytryptamine receptor 6 (Homo sapiens, UniProt P50406). In words: Displacement of [3H]LSD from human 5-HT6 receptor expressed in HEK293 cell membranes at 100 nM incubated for 60 mins by radioligand binding assay. The essentials: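 Competition binding on membranes of HEK-293 cells transiently expressing human 5-HT6; 4 of protein incubated 60 min at 37 °C in duplicate with 2.5 nM [3H]-LSD in 50 mM Tris-HCl pH 7.4, 10 mM MgCl₂, 0.5 mM EDTA. Compounds tested at 10^-7 M for % displacement (n = 3), then Ki calculated. GF/C filtration, five ice-cold buffer washes.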
Background: Loss of bound radioactivity is the signal in a displacement assay; it reports binding, not function.

Series [3] can be described thus: Cytotoxicity against human SH-SY5Y cells assessed as inhibition of cell growth after 72 hrs by MTT assay. The series is classed as cell-based. The essentials: as §1
In series [4] the target is T1, 5-hydroxytryptamine receptor 6. In words: Displacement of [3H]LSD from human 5-HT6 receptor expressed in HEK293 cell membranes incubated for 60 mins by radioligand binding assay.

Each structure is given as a SMILES string. pIC50, pKi: −log10 of the molar value.

T1 sequence (P50406 whole entry): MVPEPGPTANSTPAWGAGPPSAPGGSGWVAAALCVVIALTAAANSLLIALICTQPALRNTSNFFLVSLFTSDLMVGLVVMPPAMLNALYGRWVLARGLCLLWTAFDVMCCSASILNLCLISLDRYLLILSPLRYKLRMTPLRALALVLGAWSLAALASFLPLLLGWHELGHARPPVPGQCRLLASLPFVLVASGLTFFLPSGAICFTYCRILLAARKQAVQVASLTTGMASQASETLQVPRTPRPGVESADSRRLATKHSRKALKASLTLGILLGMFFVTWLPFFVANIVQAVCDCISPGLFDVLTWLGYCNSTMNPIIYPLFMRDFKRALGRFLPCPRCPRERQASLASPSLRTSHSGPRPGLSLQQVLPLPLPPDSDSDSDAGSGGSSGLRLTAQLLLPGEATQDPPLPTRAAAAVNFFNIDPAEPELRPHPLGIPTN

Take `O=c1sc2cc(NS(=O)(=O)c3ccc4ccccc4c3)ccc2n1CCN1CCCCC1`: the inhibition at 72 h, 100 µM in series [1] amounted to 5%. Moreover, in series [2], the inhibition is 4%.
Take `O=c1sc2cc(S(=O)(=O)Nc3ccccc3)ccc2n1CCN1CCCC1`: the inhibition in series [2] stood at 37%. Further, in series [3], the negative-log IC50 (pIC50) is 5.00.
Consider `CN(C)CCn1c(=O)sc2cc(NS(=O)(=O)c3ccccc3)ccc21`, for which, in series [1], the inhibition at 72 h, 100 µM was determined as 20%. Besides, the inhibition in series [2] was determined as 5%.
In series [2], `CN(C)CCn1c(=O)sc2cc(S(=O)(=O)c3ccccc3)ccc21` returned an inhibition of 16%. The pIC50 in series [3] is 4.06.
With `CN(C)CCn1c(=O)sc2cc(NS(=O)(=O)c3ccc4ccccc4c3)ccc21`, the inhibition at 72 h, 100 µM in series [1] was found to be 17%. In series [2], this molecule yielded an inhibition of 22%.
Consider `O=c1sc2cc(NS(=O)(=O)c3ccc4ccccc4c3)ccc2n1CCN1CCCC1`, for which, in series [1], the inhibition at 72 h, 100 µM was determined as 28%. Also, the inhibition in series [2] was determined as 0%.
With `CN(c1cccc2ccccc12)S(=O)(=O)c1ccc2c(c1)sc(=O)n2CCN1CCCCC1`, in series [2], the inhibition was determined as 14%. For the same molecule, the pIC50 in series [3] is 4.04.
Regarding `O=c1sc2cc(NS(=O)(=O)c3ccccc3)ccc2n1CCN1CCCCC1`, in series [1], the inhibition at 72 h, 100 µM turned out to be 39%. The inhibition in series [2] stood at 6%.
With `O=c1sc2cc(N(S(=O)(=O)c3ccccc3)S(=O)(=O)c3ccccc3)ccc2n1CCN1CCCC1`, the inhibition at 72 h, 100 µM in series [1] was found to be 19%. The molecule further showed an inhibition in series [2] of 20%.
Take `CN(c1ccccc1)S(=O)(=O)c1ccc2c(c1)sc(=O)n2CCN1CCCCC1`: the inhibition in series [2] is 0%. In series [3], the pIC50 was 4.30.
Taken in the same sequence, the figures for `O=c1sc2cc(S(=O)(=O)Nc3cccc4ccccc34)ccc2n1CCN1CCCCC1` were 3% and 4.60.
With `CN(C)CCn1c(=O)sc2cc(S(=O)(=O)Nc3ccccc3)ccc21`, in series [1], the inhibition at 72 h, 100 µM came to 0%. Besides, in series [2], the inhibition stood at 21%.
For the molecule `O=c1sc2cc(S(=O)(=O)Nc3cccc4ccccc34)ccc2n1CCN1CCCC1`, the inhibition in series [2] amounted to 0%. Moreover, the pIC50 in series [3] was 4.16.
In the same order, the values of `CN(c1cccc2ccccc12)S(=O)(=O)c1ccc2c(c1)sc(=O)n2CCN1CCCC1` are 40% and 3.99.
Taken in the same sequence, the figures for `O=c1sc2cc(S(=O)(=O)Nc3ccccc3)ccc2n1CCN1CCCCC1` were 7% and 4.76.
In turn, `CN(C)CCn1c(=O)sc2cc(S(=O)(=O)Nc3cccc4ccccc34)ccc21` gave a negative logarithm of the Ki (pKi) in series [4] of 7.00. Moreover, the negative logarithm of the IC50 (pIC50) in series [3] is 4.34.
In the case of `CN(C)CCn1c(=O)sc2cc(S(=O)(=O)N(C)c3cccc4ccccc34)ccc21`, in series [2], the inhibition amounted to 0%. In addition, the negative logarithm of the IC50 (pIC50) in series [3] was 4.54.
Taken in the same sequence, the figures for `CN(c1ccccc1)S(=O)(=O)c1ccc2c(c1)sc(=O)n2CCN1CCCC1` were 10% and 4.31.
In the same order, the values of `CN(C)CCn1c(=O)sc2cc(S(=O)(=O)N(C)c3ccccc3)ccc21` are 5% and 4.04.
In the same order, the values of `O=c1sc2cc(S(=O)(=O)c3ccccc3)ccc2n1CCN1CCCCC1` are 11% and 4.36.
Turning to `O=c1sc2cc(NS(=O)(=O)c3ccccc3)ccc2n1CCN1CCCC1`, the inhibition at 72 h, 100 µM in series [1] was 25%. The inhibition in series [2] came out at 11%.

Broadly, the pIC50 is −log10 of the IC50, conventionally taken in molar units. As usually defined, the pKi is the negative decadic logarithm of the Ki, by convention in mol/L. A lower pKi goes with a high Ki.

The record behind these values is ChEMBL document CHEMBL3407480, “6-Sulfonylbenzothiazolones as potential scaffolds for the design of 5-HT6 ligands” (Eur J Med Chem, 2015).
